Assay results as given in ChEMBL document CHEMBL3784968, “Synthesis and mechanistic aspects of 2-anilinonicotinyl-pyrazolo[1,5-a]pyrimidine conjugates that regulate cell proliferation in MCF-7 cells via estrogen signaling” (2016).
Active and inactive are the calls of the source. The calls are words filed in the database; no cut-off is given here.

Experiments:
SiHa = test: Cytotoxicity against human SiHa cells assessed as cell viability after 24 to 48 hrs by MTT assay; format: functional
Summary of the method: (§1)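 MTT viability assay in SiHa, HeLa (cervical), MCF-7 (breast) and IMR-32 (neuroblastoma) cells, treated with conjugates over 0.25 to 8 µM for 48 h.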

MCF7 [1] = test: Cytotoxicity against human MCF7 cells assessed as cell viability after 24 to 48 hrs by MTT assay; format: functional; summary of the method: as §1
HeLa = test: Cytotoxicity against human HeLa cells assessed as cell viability after 24 to 48 hrs by MTT assay; format: functional; summary of the method: as §1
[2] = Cytotoxicity against human IMR32 cells assessed as cell viability after 24 to 48 hrs by MTT assay; format: functional, IMR-32; summary of the method: as §1
MCF7 [3] = test: Cell cycle arrest in human MCF7 cells assessed as accumulation at G0 phase at 4 uM after 48 hrs (reference value: 3%); format: functional
Summary of the method: (§2)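 MCF-7 breast cancer cells exposed 48 h to 4, 8, 16 or 32 µM; doxorubicin as positive control. Cell cycle phase distribution (G0, G1, S, G2/M) read as percentage of cells; G0 fraction taken as apoptotic cells.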

MCF7 [4] = test: Cell cycle arrest in human MCF7 cells assessed as accumulation at G1 phase at 4 uM after 48 hrs (reference value: 63%); format: functional; summary of the method: as §2
MCF7 [5] = test: Cell cycle arrest in human MCF7 cells assessed as accumulation at S phase at 4 uM after 48 hrs (reference value: 9%); format: functional; summary of the method: as §2
MCF7 [6] = test: Cell cycle arrest in human MCF7 cells assessed as accumulation at G2/M phase at 4 uM after 48 hrs (reference value: 25%); format: functional; summary of the method: as §2
MCF7 [7] = test: Cell cycle arrest in human MCF7 cells assessed as accumulation at G0 phase at 8 uM after 48 hrs (reference value: 3%); format: functional; summary of the method: as §2
MCF7 [8] = test: Cell cycle arrest in human MCF7 cells assessed as accumulation at G1 phase at 8 uM after 48 hrs (reference value: 63%); format: functional; summary of the method: as §2
MCF7 [9] = test: Cell cycle arrest in human MCF7 cells assessed as accumulation at S phase at 8 uM after 48 hrs (reference value: 9%); format: functional; summary of the method: as §2
MCF7 [10] = test: Cell cycle arrest in human MCF7 cells assessed as accumulation at G2/M phase at 8 uM after 48 hrs (reference value: 25%); format: functional; summary of the method: as §2
MCF7 [11] = test: Cell cycle arrest in human MCF7 cells assessed as accumulation at G0 phase at 16 uM after 48 hrs (reference value: 3%); format: functional; summary of the method: as §2
MCF7 [12] = test: Cell cycle arrest in human MCF7 cells assessed as accumulation at G1 phase at 16 uM after 48 hrs (reference value: 63%); format: functional; summary of the method: as §2
MCF7 [13] = test: Cell cycle arrest in human MCF7 cells assessed as accumulation at S phase at 16 uM after 48 hrs (reference value: 9%); format: functional; summary of the method: as §2
MCF7 [14] = test: Cell cycle arrest in human MCF7 cells assessed as accumulation at G2/M phase at 16 uM after 48 hrs (reference value: 25%); format: functional; summary of the method: as §2
MCF7 [15] = test: Cell cycle arrest in human MCF7 cells assessed as accumulation at G0 phase at 32 uM after 48 hrs (reference value: 3%); format: functional; summary of the method: as §2
MCF7 [16] = test: Cell cycle arrest in human MCF7 cells assessed as accumulation at G1 phase at 32 uM after 48 hrs (reference value: 63%); format: functional; summary of the method: as §2
MCF7 [17] = test: Cell cycle arrest in human MCF7 cells assessed as accumulation at S phase at 32 uM after 48 hrs (reference value: 9%); format: functional; summary of the method: as §2
MCF7 [18] = test: Cell cycle arrest in human MCF7 cells assessed as accumulation at G2/M phase at 32 uM after 48 hrs (reference value: 25%); format: functional; summary of the method: as §2
MCF7 [19] = test: Down regulation of ER alpha expression in human MCF7 cells at 4 uM after 24 hrs by luciferase reporter gene assay; format: functional, cell-based
Summary of the method: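 MCF-7 cells first transfected with ERα construct for 48 h, then compound exposure at 4 µM for 24 h; luciferase-based read-out; etoposide and doxorubicin run as standards.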

MCF7 [20] = test: Down regulation of Bcl-2 expression in human MCF7 cells at 1 uM after 24 hrs by Western blot analysis; format: functional, cell-based
MCF7 [21] = test: Down regulation of cyclin D expression in human MCF7 cells at 1 uM after 24 hrs by Western blot analysis; format: functional, cell-based
MCF7 [22] = test: Down regulation of survivin expression in human MCF7 cells at 1 uM after 24 hrs by Western blot analysis; format: functional, cell-based

COc1cc(-c2cc(C(=O)N3CCN(C(=O)c4cccnc4Nc4ccccc4)CC3)nc3cc(-c4ccccc4)nn23)cc(OC)c1OC
Activity (SiHa): 5.1 µM
Activity (MCF7 [1]): 6.93 µM
Activity (HeLa): 2.99 µM
Activity [2]: 7.25 µM

O=C(c1cc(-c2ccc(F)cc2)n2nc(-c3ccccc3)cc2n1)N1CCN(C(=O)c2cccnc2Nc2ccccc2)CC1
Activity (SiHa): 2.65 µM
Activity (MCF7 [1]): 1.79 µM
Activity (HeLa): 2.29 µM
Activity [2]: 4.65 µM
Activity (MCF7 [3]): 1%
Activity (MCF7 [4]): 52%
Activity (MCF7 [5]): 8%
Activity (MCF7 [6]): 38%
Activity (MCF7 [7]): 2%
Activity (MCF7 [8]): 54%
Activity (MCF7 [9]): 10%
Activity (MCF7 [10]): 33%
Activity (MCF7 [11]): 5%
Activity (MCF7 [12]): 58%
Activity (MCF7 [13]): 8%
Activity (MCF7 [14]): 28%
Activity (MCF7 [15]): 9%
Activity (MCF7 [16]): 44%
Activity (MCF7 [17]): 9%
Activity (MCF7 [18]): 39%
Activity (MCF7 [19]): Active
Activity (MCF7 [20]): Active
Activity (MCF7 [21]): Active
Activity (MCF7 [22]): Active

COc1ccc(-c2cc(C(=O)N3CCN(C(=O)c4cccnc4Nc4ccc(F)cc4)CC3)nc3cc(-c4ccccc4)nn23)cc1OC
Activity (SiHa): 5.64 µM
Activity (MCF7 [1]): 7.02 µM
Activity (HeLa): 3.16 µM
Activity [2]: 5.87 µM

COc1ccc(Nc2ncccc2C(=O)N2CCN(C(=O)c3cc(-c4ccc(Cl)c(Cl)c4)n4nc(-c5ccccc5)cc4n3)CC2)cc1OC
Activity (SiHa): 3.73 µM
Activity (MCF7 [1]): 5.95 µM
Activity (HeLa): 5.11 µM
Activity [2]: 7.15 µM

COc1cc(Nc2ncccc2C(=O)N2CCN(C(=O)c3cc(-c4ccc(Cl)c(Cl)c4)n4nc(-c5ccccc5)cc4n3)CC2)cc(OC)c1OC
Activity (SiHa): 3.65 µM
Activity (MCF7 [1]): 5.38 µM
Activity (HeLa): 4.52 µM
Activity [2]: 5.62 µM

COc1ccc(Nc2ncccc2C(=O)N2CCN(C(=O)c3cc(-c4cc(OC)c(OC)c(OC)c4)n4nc(-c5ccccc5)cc4n3)CC2)cc1
Activity (SiHa): 3.87 µM
Activity (MCF7 [1]): 3.02 µM
Activity (HeLa): 2.85 µM
Activity [2]: 5.87 µM

COc1ccc(-c2cc(C(=O)N3CCN(C(=O)c4cccnc4Nc4ccccc4)CC3)nc3cc(-c4ccccc4)nn23)cc1OC
Activity (SiHa): 5.93 µM
Activity (MCF7 [1]): 6.12 µM
Activity (HeLa): 2.88 µM
Activity [2]: 6.5 µM

O=C(c1cc(-c2ccc(Cl)c(Cl)c2)n2nc(-c3ccccc3)cc2n1)N1CCN(C(=O)c2cccnc2Nc2ccccc2)CC1
Activity (SiHa): 5.93 µM
Activity (MCF7 [1]): 5.3 µM
Activity (HeLa): 2.57 µM
Activity [2]: 7.87 µM

COc1ccc(-c2cc(C(=O)N3CCN(C(=O)c4cccnc4Nc4cc(OC)c(OC)c(OC)c4)CC3)nc3cc(-c4ccccc4)nn23)cc1OC
Activity (SiHa): 7.65 µM
Activity (MCF7 [1]): 7.34 µM
Activity (HeLa): 4.24 µM
Activity [2]: 4.88 µM

COc1cc(-c2cc(C(=O)N3CCN(C(=O)c4cccnc4Nc4ccc(F)cc4)CC3)nc3cc(-c4ccccc4)nn23)cc(OC)c1OC
Activity (SiHa): 5.25 µM
Activity (MCF7 [1]): 6.28 µM
Activity (HeLa): 2.57 µM
Activity [2]: 5.75 µM

O=C(c1cc(-c2ccc(Cl)c(Cl)c2)n2nc(-c3ccccc3)cc2n1)N1CCN(C(=O)c2cccnc2Nc2ccc(F)cc2)CC1
Activity (SiHa): 5.27 µM
Activity (MCF7 [1]): 4.73 µM
Activity (HeLa): 4.27 µM
Activity [2]: 5.87 µM

COc1ccc(Nc2ncccc2C(=O)N2CCN(C(=O)c3cc(-c4ccc(Cl)c(Cl)c4)n4nc(-c5ccccc5)cc4n3)CC2)cc1
Activity (SiHa): 3.92 µM
Activity (MCF7 [1]): 6.12 µM
Activity (HeLa): 2.64 µM
Activity [2]: 5 µM
